Consider 1 compound from ChEMBL document CHEMBL4028857, “Anchimerically Activated ProTides as Inhibitors of Cap-Dependent Translation and Inducers of Chemosensitization in Mantle Cell Lymphoma” (J Med Chem, 2017).

Usually pIC50 stands for the negative decadic logarithm of the IC50, by convention in mol/L. A higher pIC50 goes with a small IC50. In general, Cmax refers to the maximum level reached in the sampled fluid or tissue. Usually half-life stands for the time needed for the level to fall by half in the phase considered.

SMILES strings stand for the structures. pIC50: −log10 of the molar value. Activity calls are given as the source filed them. Some results are limits rather than exact numbers.

For one series, the system named is Mino. The series can be described thus: (§1) Antiproliferative activity against human Mino cells preincubated for 48 hrs followed by thymidine addition measure after 16 hrs by Thymidine incorporation assay. The class given is functional, cell-based. In outline: (§2)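 MCL lines treated 48 h with compound re-added daily, alone or with co-drug (ibrutinib 25 µM where used), then thymidine added for a further 16 h; proliferation read as thymidine incorporation.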
In general terms: Dividing cells build labelled thymidine or BrdU into new DNA.

Series [1] can be described thus: as §1. Type of series: functional, cell-based. In short, it runs like this: as §2
Series [2] can be described thus: Cmax in Sprague-Dawley rat at 25 mg/kg, po measured at 30 mins post dose by LC-MS/MS analysis. Further details: dose 25 mg/kg, route oral. Particulars: in vivo. Type of series: ADME, organism-based. In outline: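 Female Sprague-Dawley rats (250-274 g, n=3, catheterized femoral/jugular veins) dosed once p.o. by gavage (25 mg/kg) then, after a 3-day washout, i.v. (2.5 mg/kg). Formulation: 10 mg/mL in 0.5% aqueous CMC with 5% DMSO. Serial blood draws to 480 min into K2EDTA; plasma protein-precipitated with acetonitrile plus internal standards; LC-MS/MS (positive MRM); non-compartmental PK; %F from dose-normalized AUC per rat.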

Series [3] in a line: Cytotoxicity against human Mino cells assessed as reduction in cell survival at 100 uM after 48 hrs in presence of doxorubicin by Annexin V/propidium iodide based flow cytometric analysis. In outline: (§3)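 MCL lines treated 48 h with compound re-added daily (alone or with co-drug; ibrutinib 25 µM), then survival assessed by Annexin V/PI flow cytometry.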
For orientation: A flow cytometer gives signals particle by particle.

Series [4] addresses Eukaryotic translation initiation factor 4E (Homo sapiens) (UniProt P06730). Nature of the series: Inhibition of eIF4E in human GRANTA-519 cells assessed as increase in p27 protein expression after 48 hrs by Western blot method. Type of series: cell-based. In short, it runs like this:
(§4)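 MCL lines treated 48 h with compound; protein quantified and Western blotted with eIF4E, eIF4G, actin, c-Myc and Bcl-2 antibodies.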
In general terms: A western blot detects proteins with antibodies after separation by electrophoresis.

Series [5] in a line: Antiproliferative activity against human Mino cells after 48 hrs by Annexin V/propidium iodide based flow cytometric analysis. Type of series: functional, cell-based. In outline:
as §3

In series [6] the target is Eukaryotic translation initiation factor 4E (Homo sapiens) (UniProt P06730). The series can be described thus: Inhibition of eIF4E in human Mino cells assessed as increase in p27 protein expression after 48 hrs by Western blot method. Type of series: cell-based. In outline: as §4
Chain of Eukaryotic translation initiation factor 4E (Homo sapiens) (P06730 whole entry): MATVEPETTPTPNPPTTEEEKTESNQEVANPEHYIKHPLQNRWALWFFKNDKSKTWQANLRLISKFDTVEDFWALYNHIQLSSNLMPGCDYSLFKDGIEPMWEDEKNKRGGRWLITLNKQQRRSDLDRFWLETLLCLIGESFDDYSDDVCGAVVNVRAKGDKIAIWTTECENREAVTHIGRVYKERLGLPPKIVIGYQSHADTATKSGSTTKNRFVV
Series [7] has the same target. The series can be described thus: Inhibition of eIF4E in human Mino cells assessed as down regulation of Bcl-2 expression at 50 to 200 uM after 48 hrs by Western blot method. Type of series: cell-based. In short, it runs like this:
as §4

Series [8] has the same target. The series can be described thus: Inhibition of eIF4E in human Mino cells assessed as potentiation of ibrutinib induced antiproliferation at 100 uM preincubated for 48 hrs followed by thymidine addition measure after 16 hrs by Thymidine incorporation assay. The class given is cell-based. In outline: as §2
Series [9] deals with Adenosine 5'-monophosphoramidase HINT1 (Homo sapiens, UniProt P49773). The series can be described thus: Prodrug activation in human Z138 cells assessed as hint1-mediated 2-amino-7-(2-(4-chlorophenoxy)ethyl)-9-((2R,3R,4S,5R)-3,4-dihydroxy-5-(phosphonooxymethyl)tetrahydrofuran-2-yl)-6-oxo-6,9-dihydro-1H-purin-7-ium formation per 5 million cells at 150 uM after 12 hrs by LC-MS/MS analysis relative to 9-((2R,3R,4S,5R)-5-(((((2-(1H-Indol-3-yl)ethyl)amino)-(hydroxy)phosphoryl)oxy)methyl)-3,4-dihydroxytetrahydrofuran-2-yl)-2-amino-7-(2-(4-chlorophenoxy)ethyl)-6-oxo-6,9-dihydro-1H-purin-7-ium. Type of series: cell-based. In outline: (§5)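 Mantle cell lymphoma cells (five million) grown in RPMI with 10% FBS, penicillin/streptomycin and L-glutamine at 37 °C, 5% CO2, then exposed to 150 µM compound for 12 h at 37 °C. Washed with ice-cold PBS, pellet extracted in MeOH/NH4OAc (60:40) with 80 fmol internal standards, three liquid-N2 freeze–thaw cycles, filtered, dried, redissolved in 20 mM HEPES pH 7.2. Analysed by LC-MS/MS against a standard curve.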
Chain of Adenosine 5'-monophosphoramidase HINT1 (P49773 whole entry): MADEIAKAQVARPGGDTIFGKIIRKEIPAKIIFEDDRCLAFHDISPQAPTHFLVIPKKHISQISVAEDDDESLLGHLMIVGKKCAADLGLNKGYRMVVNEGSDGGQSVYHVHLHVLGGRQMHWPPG

A short description of series [10]: Prodrug activation in human Mino cells assessed as 9-((2R,3R,4S,5R)-5-(((((2-(1H-Indol-3-yl)ethyl)amino)-(hydroxy)phosphoryl)oxy)methyl)-3,4-dihydroxytetrahydrofuran-2-yl)-2-amino-7-(2-(4-chlorophenoxy)ethyl)-6-oxo-6,9-dihydro-1H-purin-7-ium formation per 5 million cells at 150 uM after 12 hrs by LC-MS/MS analysis. The class given is cell-based. In outline:
as §5

The nature of series [11]: Half life in HEPES buffer at 80 uM at pH 2 by RP-HPLC analysis. Type of series: physicochemical. In short, it runs like this:
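Compound at 80 µM in 20 mM HEPES (pH 7.2 or 2.0) incubated at 37 °C; aliquots analyzed by RP-HPLC at 0, 1, 4, 6, 12, 18 and 24 h to follow methylthioalkyl deprotection and derive half-life.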

In the case of `CSCCOP(=O)(NCCc1c[nH]c2ccccc12)OC[C@H]1O[C@@H](n2c[n+](CCOc3ccc(Cl)cc3)c3c(=O)[nH]c(N)nc32)[C@H](O)[C@@H]1O` (some centres not stated), the Activity result in the series on Mino is “Dose-dependent effect”; in [3], “Non-Toxic”. In addition, the pIC50 in series [1] is 4.30; in series [5], < 3.70. The peak level in series [2] (Cmax) was 5 ng/mL. Moreover, the inhibition result in [4] and in series [6] was “Dose-dependent effect” throughout. Also, the inhibition result in series [7] is “inactive”. In addition, the inhibition result in [8] is “Active”. Moreover, the “fold change (FC)” value in [9] is 520. Besides, the Drug metabolism in [10] is on record as 64.6 pmol. The same compound had a half-life at 80 µM in [11] of 5 h.
